According to ChEMBL document CHEMBL1158703, “Psychopharmacological profile of the alkaloid psychollatine as a 5HT2A/C serotonin modulator” (2005):
Active and inactive are the calls of the source.

How the values were obtained:
Mus musculus [1] = test: Anxiolytic activity against CF1 mouse assessed as increase in latency to enter in the dark compartment 0.85 mg/kg in presence of picrotoxin for 5 mins; type: functional, organism-based; design: dose 0.85 mg/kg
How it was run: (§1)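 Light/dark box with a small black compartment and a large white one lit at 400 lx. Male CF1 mice were acclimatised for ≥1 h under dim red light. Diazepam in 10% propylene glycol was given i.p. 30 min before testing. Picrotoxin 1 mg/kg i.p. in saline was given 30 min before treatment. Read-outs: latency to first entry and time spent in the light area. N = 8–22, ANOVA then SNK.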

Mus musculus [2] = test: Anticonvulsant activity against CF1 mouse assessed as protection against PTZ-induced convulsions at 0.8 mg/kg, ip for 60 mins; type: functional; conditions: route intraperitoneal
How it was run: (§2)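 Male adult CF1 mice (2 months at purchase, housed ≥2 weeks at 22 °C, 12 h light/dark). Drug given i.p. (0.1 mL/10 g); 30 min later PTZ 88 mg/kg s.c. Each mouse then observed singly for 60 min for clonic convulsions lasting >3 s. n = 10 per group. Fisher's exact test against vehicle (saline or 10% propylene glycol).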

Mus musculus [3] = test: Anxiolytic activity against CF1 mouse assessed as increase in number of rearings at 0.75 mg/kg after 30 mins by hole-board assay; type: functional, organism-based; design: dose 0.75 mg/kg
How it was run: (§3)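 Hole-board with photocell-counted head-dips; the board was marked into 16 squares of 10×10 cm. Male CF1 mice were acclimatised ≥1 h in dim light. Diazepam in 10% propylene glycol was given i.p. 30 min before testing. Picrotoxin 1 mg/kg i.p. was given 30 min before treatment. Head-dips, squares crossed and rearings were recorded over 5 min. N = 8–15, ANOVA then SNK.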

Mus musculus [4] = test: Effect on locomotory activity in CF1 mouse assessed as change in spontaneous activity at 3 to 30 mg/kg; type: functional, organism-based
How it was run: (§4)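 Mice were habituated singly for 10 min in photocell activity cages and then dosed i.p. Diazepam was given in 10% propylene glycol. After 30 min, crossings were recorded for 15 min. n = 10–16, ANOVA then SNK.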

Mus musculus [5] = test: Effect on locomotory activity in CF1 mouse assessed as change in spontaneous activity at 0.75 and 0.85 mg/kg; type: functional, organism-based; design: dose 0.85 mg/kg; how it was run: as §4
Mus musculus [6] = test: Anxiolytic activity against CF1 mouse assessed as increase in latency to enter in the dark compartment 0.85 mg/kg for 5 mins; type: functional, organism-based; design: dose 0.85 mg/kg; how it was run: as §1
Mus musculus [7] = test: Anxiolytic activity against CF1 mouse assessed as increase in number of head dips at 0.75 mg/kg after 30 mins in presence of picrotoxin by hole-board assay; type: functional, organism-based; design: dose 0.75 mg/kg; how it was run: as §3
Mus musculus [8] = test: Anxiolytic activity against CF1 mouse assessed as increase in number of crossings at 0.75 mg/kg after 30 mins by hole-board assay; type: functional, organism-based; design: dose 0.75 mg/kg; how it was run: as §3
Mus musculus [9] = test: Anticonvulsant activity against CF1 mouse assessed as protection against PTZ-induced convulsions at 20 mg/kg, ip for 60 mins; type: functional; conditions: route intraperitoneal; how it was run: as §2
Mus musculus [10] = test: Anxiolytic activity against CF1 mouse assessed as increase in number of rearings at 0.75 mg/kg after 30 mins in presence of picrotoxin by hole-board assay; type: functional, organism-based; design: dose 0.75 mg/kg; how it was run: as §3
Mus musculus [11] = test: Anxiolytic activity against CF1 mouse assessed as increase in time spent in light compartment at 0.85 mg/kg in presence of picrotoxin for 5 mins; type: functional, organism-based; design: dose 0.85 mg/kg; how it was run: as §1
Mus musculus [12] = test: Anxiolytic activity against CF1 mouse assessed as increase in time spent in light compartment at 0.85 mg/kg for 5 mins; type: functional, organism-based; design: dose 0.85 mg/kg; how it was run: as §1
Mus musculus [13] = test: Anxiolytic activity against CF1 mouse assessed as increase in number of head dips at 0.75 mg/kg after 30 mins by hole-board assay; type: functional, organism-based; design: dose 0.75 mg/kg; how it was run: as §3
Mus musculus [14] = test: Anxiolytic activity against CF1 mouse assessed as increase in number of crossings at 0.75 mg/kg after 30 mins in presence of picrotoxin by hole-board assay; type: functional, organism-based; design: dose 0.75 mg/kg; how it was run: as §3
Mus musculus [15] = test: Antidepressant activity in CF1 mouse assessed as decrease in duration of immobility at 15 mg/kg during final 4 mins of the 6 mins session by forced swimming test; type: functional
Mus musculus [16] = test: Anxiolytic activity against CF1 mouse assessed as suppression of oxotremorine-treated tremors at 3 mg/kg; type: functional, organism-based; design: dose 3 mg/kg
How it was run: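 Mice received treatment i.p. 30 min before oxotremorine 0.5 mg/kg in saline. Each mouse was then placed alone in a transparent cage immediately after injection and tremor was scored. Data given as median (interquartile range); Kruskal–Wallis then Mann–Whitney U against saline + oxotremorine.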

Mus musculus [17] = test: Effect on short term memory of CF1 mouse assessed as reduction in latency during aquisition at 0.15 mg/kg by passive avoidance test; type: functional
Mus musculus [18] = test: Effect on long term memory of CF1 mouse assessed as reduction in latency during aquisition at 0.15 mg/kg by passive avoidance test; type: functional
How it was run: (§5)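 Step-down inhibitory avoidance in male CF1 mice. Training used a 0.3 mA scrambled footshock for 15 s on stepping down. The test session was 24 h later without shock, with a 300 s cutoff. For acquisition effects, drug (MK-801 or diazepam in 10% propylene glycol, i.p.) was given 30 min before training; the post-training group was dosed immediately after training. N = 20, medians (IQR).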

Mus musculus [19] = test: Effect on long term memory of CF1 mouse assessed as reduction in step down latency at 0.15 mg/kg by passive avoidance test; type: functional; how it was run: as §5
Mus musculus [20] = test: Effect on short term memory of CF1 mouse assessed as reduction in step down latency at 0.15 mg/kg by passive avoidance test; type: functional
Mus musculus [21] = test: Antidepressant activity in CF1 mouse assessed as decrease in duration of immobility at 0.15 mg/kg during final 4 mins of the 6 mins session by forced swimming test; type: functional
How it was run: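 Male adult CF1 mice, dosed i.p. Each mouse made to swim for 6 min in a 30 cm diameter cylinder holding 20 cm of water at 25 ± 1 °C. Immobility time was scored over the last 4 min. N = 10 per group, mean ± SEM, ANOVA against saline.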

Structure (SMILES): CN1C(=O)CN=C(c2ccccc2)c2cc(Cl)ccc21 [DIAZEPAM]
- Activity (Mus musculus [1]): inactive
- Activity (Mus musculus [2]): 10%
- Activity (Mus musculus [3]): Active
- Activity (Mus musculus [4]): inactive
- Activity (Mus musculus [5]): inactive
- Activity (Mus musculus [6]): Active
- Activity (Mus musculus [7]): inactive
- Activity (Mus musculus [8]): Active
- Activity (Mus musculus [9]): 0%
- Activity (Mus musculus [10]): inactive
- Activity (Mus musculus [11]): inactive
- Activity (Mus musculus [12]): Active
- Activity (Mus musculus [13]): Active
- Activity (Mus musculus [14]): inactive

Structure (SMILES): CN(C)CCCN1c2ccccc2CCc2ccccc21 [IMIPRAMINE]
- Activity (Mus musculus [15]): 46.05 s

Structure (SMILES): CCC1(c2ccccc2)C(=O)NC(=O)NC1=O [PHENOBARBITAL]
- Activity (Mus musculus [2]): 10%
- Activity (Mus musculus [9]): 0%

Structure (SMILES): CN1[C@@H]2C[C@@H](OC(=O)[C@H](CO)c3ccccc3)C[C@H]1[C@@H]1O[C@@H]12
- Activity (Mus musculus [16]): Active

Structure (SMILES): C[C@]12N[C@H](Cc3ccccc31)c1ccccc12 [DIZOCILPINE]
- Activity (Mus musculus [17]): 8.4 s
- Activity (Mus musculus [18]): 6 s
- Activity (Mus musculus [19]): 6.2 s
- Activity (Mus musculus [20]): 16.5 s
- Activity (Mus musculus [21]): 33.36 s
